38 compounds from ChEMBL document CHEMBL1153317, “Design, synthesis, and structure-activity relationship of novel CCR2 antagonists” (Bioorg Med Chem Lett, 2009) can be followed below.

Data set [1] concerns the target T1, C-C chemokine receptor type 2 (Homo sapiens, UniProt P41597). The data set can be described thus: Displacement of [125I]hMCP1 from human CCR2 receptor expressed in CHO cells. The format is cell-based. The essentials:
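CHO cells expressing human CCR2b (5 × 10⁴) incubated 60 min at room temperature with ¹²⁵I-hMCP-1 (20–50 pM) plus varied competitor concentrations in 50 mM Hepes, 5 mM MgCl₂, 1 mM CaCl₂, pH 7.4. Stopped by filtration on polyethyleneimine-presoaked GF/B filters, washed with 25 mM Hepes pH 7.5/500 mM NaCl. IC50 is the average of triplicate measurements.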
Target sequence in this assay (P41597 whole entry): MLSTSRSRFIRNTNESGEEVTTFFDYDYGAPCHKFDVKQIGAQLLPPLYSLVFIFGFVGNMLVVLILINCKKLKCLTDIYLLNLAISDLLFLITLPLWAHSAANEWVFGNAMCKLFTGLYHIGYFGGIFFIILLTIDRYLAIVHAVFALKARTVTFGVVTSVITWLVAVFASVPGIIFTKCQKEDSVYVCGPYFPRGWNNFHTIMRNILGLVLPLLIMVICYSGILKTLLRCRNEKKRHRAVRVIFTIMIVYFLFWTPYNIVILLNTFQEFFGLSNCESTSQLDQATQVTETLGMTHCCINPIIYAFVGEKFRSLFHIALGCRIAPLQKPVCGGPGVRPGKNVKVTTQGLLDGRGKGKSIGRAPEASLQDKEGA

In data set [2] the target is T1, C-C chemokine receptor type 2. The data set can be described thus: Displacement of [125I]hMCP1 from human CCR2 receptor expressed in CHO cells at 1 uM. It counts as cell-based.
Target sequence in this assay (P41597 whole entry, looked up): as the sequence (P41597 whole entry) above
Data set [3] can be described thus: AUC in Sprague-Dawley rat at 3 mg/kg, po. It counts as ADME, organism-based. On the set-up: dose 3 mg/kg, route oral. The note with it: plasma.
A short description of data set [4]: Tmax in Sprague-Dawley rat at 3 mg/kg, po. It counts as ADME, organism-based. Also noted: dose 3 mg/kg, route oral. Conditions: in vivo.
Data set [5] in a line: Cmax in Sprague-Dawley rat at 3 mg/kg, po. The format is ADME, organism-based. Also noted: dose 3 mg/kg, route oral. The note with it: in vivo.
The nature of data set [6]: Oral bioavailability in Sprague-Dawley rat at 3 mg/kg. It counts as ADME, organism-based. Conditions: in vivo.
The nature of data set [7]: AUC in Beagle dog at 2 mg/kg, po. It counts as ADME, organism-based, Canis lupus familiaris. Also noted: dose 2 mg/kg, route oral. Conditions: plasma.
A short description of data set [8]: Tmax in Beagle dog at 2 mg/kg, po. Conditions: in vivo. On the set-up: dose 2 mg/kg, route oral. The format is ADME, organism-based, Canis lupus familiaris.
The nature of data set [9]: Cmax in Beagle dog at 2 mg/kg, po. It counts as ADME, organism-based, Canis lupus familiaris. On the set-up: dose 2 mg/kg, route oral. Conditions: in vivo.
Data set [10] can be described thus: Oral bioavailability in Beagle dog at 2 mg/kg. The format is ADME, organism-based, Canis lupus familiaris. Conditions: in vivo.
A short description of data set [11]: AUC in rhesus monkey at 2 mg/kg, po. The format is ADME, organism-based, Macaca mulatta. Also noted: dose 2 mg/kg, route oral. Conditions: plasma.
A short description of data set [12]: Tmax in rhesus monkey at 2 mg/kg, po. The format is ADME, organism-based, Macaca mulatta. On the set-up: dose 2 mg/kg, route oral. Conditions: in vivo.
Data set [13] is described as follows: Cmax in rhesus monkey at 2 mg/kg, po. It counts as ADME, organism-based, Macaca mulatta. The note with it: in vivo. Also noted: dose 2 mg/kg, route oral.
Data set [14] is described as follows: Oral bioavailability in rhesus monkey at 2 mg/kg. The note with it: in vivo. The format is ADME, organism-based, Macaca mulatta.

As a reminder, the IC50 is the concentration that inhibits the measured activity by half. In [1], `CC(C)[C@]1(C(=O)NCc2cc(C(F)(F)F)cc(C(F)(F)F)c2)CC[C@@H](NC2CCOCC2F)C1` (stereo in doubt; 50) displayed an IC50 of 6 nM.

Take `CC(C)[C@]1(C(=O)NCc2cc(C(F)(F)F)cc(C(F)(F)F)c2)CC[C@@H](NC2CCSC2)C1` (some centres undefined): the IC50 in [1] turned out to be 36 nM. `CCCC1COCCC1N[C@@H]1CC[C@@](C(=O)NCc2cc(C(F)(F)F)cc(C(F)(F)F)c2)(C(C)C)C1` (some centres undefined) gave an IC50 in data set [1] of 7.8 nM.

Consider `CC(C)[C@]1(C(=O)NCc2cc(C(F)(F)F)cc(C(F)(F)F)c2)CC[C@@H](NC2CCCCC2)C1`, for which the concentration for half-maximal inhibition (IC50) in [1] worked out at 64 nM. `CCC1COCCC1N[C@@H]1CC[C@@](C(=O)NCc2cc(C(F)(F)F)cc(C(F)(F)F)c2)(C(C)C)C1` (stereo in doubt; 62) returned an IC50 in [1] of 3 nM.

In data set [1], `CC(C)[C@]1(C(=O)NCc2cc(C(F)(F)F)cc(C(F)(F)F)c2)CC[C@@H](NC2CCC2)C1` gave an IC50 of 193 nM. On to `CC(C)[C@]1(C(=O)NCc2cc(C(F)(F)F)cc(C(F)(F)F)c2)CC[C@@H](NC2CCOCC2(C)C)C1` (some centres undefined), for which the IC50 in data set [1] was found to be 230 nM. `CC(C)[C@]1(C(=O)NCc2cc(C(F)(F)F)cc(C(F)(F)F)c2)CC[C@@H](NC2CCCOC2)C1` (some centres undefined) had an IC50 in data set [1] of 56 nM. Still for that read-out and setting: in the case of `CC(C)[C@]1(C(=O)NCc2cc(C(F)(F)F)cc(C(F)(F)F)c2)CC[C@@H](NC2CCOCC2(O)C(F)(F)F)C1` (some centres undefined) it was 765 nM; in that of `CC(C)[C@]1(C(=O)NCc2cc(C(F)(F)F)cc(C(F)(F)F)c2)CC[C@@H](NC2CCS(=O)(=O)CC2)C1`, 631 nM. The compound `CC1COCCC1N[C@@H]1CC[C@@](C(=O)NCc2cc(C(F)(F)F)cc(C(F)(F)F)c2)(C(C)C)C1` (stereo in doubt; 59) had an IC50 in [1] of 1.2 nM. For the compound `CC(C)[C@]1(C(=O)NCc2cc(C(F)(F)F)cc(C(F)(F)F)c2)CC[C@@H](NC2CCCCCC2)C1`, in data set [1], the IC50 turned out to be 175 nM. Turning to `CC(C)[C@]1(C(=O)NCc2cc(C(F)(F)F)cc(C(F)(F)F)c2)CC[C@@H](NC2CCCOCC2)C1` (some centres undefined), in data set [1], the concentration for half-maximal inhibition (IC50) worked out at 30 nM.

Consider `CC(C)[C@]1(C(=O)NCc2cc(C(F)(F)F)cc(C(F)(F)F)c2)CC[C@@H](NC2CCOC2)C1` (some centres undefined), for which the IC50 in [1] was 85 nM. For `CC(C)[C@]1(C(=O)NCc2cc(C(F)(F)F)cc(C(F)(F)F)c2)CC[C@@H](NC2CCc3ccccc32)C1` (some centres undefined), the IC50 in data set [1] is 77 nM.

As for `CCC1COCCC1N[C@@H]1CC[C@@](C(=O)NCc2cc(C(F)(F)F)cc(C(F)(F)F)c2)(C(C)C)C1` (stereo in doubt; 46), the IC50 in data set [1] worked out at 3 nM. In data set [1], `Cc1ccc(-c2ccc3c(c2)C=C(C(=O)Nc2ccc(C[N+](C)(C)C4CCOCC4)cc2)CCC3)cc1` registered a half-inhibitory concentration (IC50) of 28 nM. Consider `CC1COCC(C)C1N[C@@H]1CC[C@@](C(=O)NCc2cc(C(F)(F)F)cc(C(F)(F)F)c2)(C(C)C)C1` (some centres undefined), for which, in data set [1], the concentration for half-maximal inhibition (IC50) was 7 nM. `CC(C)[C@]1(C(=O)NCc2cc(C(F)(F)F)cc(C(F)(F)F)c2)CC[C@@H](NC2CCNCC2)C1`: the Activity in data set [2] stood at 21%. In the case of `CCC1COCCC1N[C@@H]1CC[C@@](C(=O)NCc2cc(C(F)(F)F)cc(C(F)(F)F)c2)(C(C)C)C1` (stereo in doubt; 61), the IC50 in data set [1] came to 5.6 nM. Still for that read-out and setting: the result for `CC(C)[C@]1(C(=O)NCc2cc(C(F)(F)F)cc(C(F)(F)F)c2)CC[C@@H](NC2CCOCC2F)C1` (stereo in doubt; 64) reads 14.3 nM.

As to `CC1COCCC1N[C@@H]1CC[C@@](C(=O)NCc2cc(C(F)(F)F)cc(C(F)(F)F)c2)(C(C)C)C1` (stereo in doubt; 58), in [1], the IC50 amounted to 4 nM.

In [1], `CC1COCCC1N[C@@H]1CC[C@@](C(=O)NCc2cc(C(F)(F)F)cc(C(F)(F)F)c2)(C(C)C)C1` (stereo in doubt; 57) came in with a half-maximal inhibitory concentration (IC50) of 42 nM. Take `CC(C)[C@]1(C(=O)NCc2cc(C(F)(F)F)cc(C(F)(F)F)c2)CC[C@@H](NC2CCc3ccccc3C2)C1` (some centres undefined): the half-maximal inhibitory concentration (IC50) in data set [1] worked out at 239 nM.

The compound `CC(C)[C@]1(C(=O)NCc2cc(C(F)(F)F)cc(C(F)(F)F)c2)CC[C@@H](NC2CCCC2)C1` had an IC50 in data set [1] of 156 nM. Still for that read-out and setting: the result for `CC(C)[C@]1(C(=O)NCc2cc(C(F)(F)F)cc(C(F)(F)F)c2)CC[C@@H](NCC2CCOCC2)C1` reads 362 nM; that for `CC(C)[C@]1(C(=O)NCc2cc(C(F)(F)F)cc(C(F)(F)F)c2)CC[C@@H](NC2CCOc3ccccc32)C1` (some centres undefined), 419 nM. In the case of `CC(C)[C@]1(C(=O)NCc2cc(C(F)(F)F)cc(C(F)(F)F)c2)CC[C@@H](NC2CCSCC2)C1`, the IC50 in data set [1] is 22 nM. On to `CC(C)[C@]1(C(=O)NCc2cc(C(F)(F)F)cc(C(F)(F)F)c2)CC[C@@H](NC2CCOCC2F)C1` (stereo in doubt; 63), for which the IC50 in data set [1] stood at 259 nM.

Turning to `CC(C)[C@]1(C(=O)NCc2cc(C(F)(F)F)cc(C(F)(F)F)c2)CC[C@@H](NC2CCOCC2C2CC2)C1` (some centres undefined), the IC50 in data set [1] turned out to be 123 nM.

A word on the AUC: it is concentration integrated over time. The term Tmax denotes the time at which the peak concentration occurs. In general, Cmax refers to the highest concentration seen after dosing. Usually bioavailability stands for dose-corrected exposure relative to a reference, in per cent. For `CC(C)[C@]1(C(=O)NCc2cc(C(F)(F)F)cc(C(F)(F)F)c2)CC[C@@H](N[C@H]2CCOC[C@H]2C)C1`, the AUC worked out at 0.76 µM·h in data set [3], 0.62 µM·h in data set [7] and 0.01 µM·h in data set [11]. The time to peak (Tmax) is 15 min in data set [4], 45 min in data set [8] and 60 min in [12]. Also, the figures for the Cmax in [5], in [9] and in [13] were 735 nM, 422 nM and 4 nM, respectively. The results for the bioavailability in data set [6], in data set [10] and in [14] were 42%, 28% and 2%, respectively.

Take `CC(C)[C@]1(C(=O)NCc2cc(C(F)(F)F)cc(C(F)(F)F)c2)CC[C@@H](NC2CCOCC2)C1`: the IC50 in data set [1] worked out at 4.6 nM. Still for that read-out and setting: the result for `CC(C)[C@]1(C(=O)NCc2cc(C(F)(F)F)cc(C(F)(F)F)c2)CC[C@@H](NC2Cc3ccccc3C2)C1` reads 187 nM; that for `CC1COCCC1N[C@@H]1CC[C@@](C(=O)NCc2cc(C(F)(F)F)cc(C(F)(F)F)c2)(C(C)C)C1` (stereo in doubt; 45), 1.5 nM. In turn, `CC(C)[C@]1(C(=O)NCc2cc(C(F)(F)F)cc(C(F)(F)F)c2)CC[C@@H](NC2CCOCC2C(F)(F)F)C1` (some centres undefined) yielded an IC50 in [1] of 5.5 nM. In turn, `CC(C)[C@]1(C(=O)NCc2cc(C(F)(F)F)cc(C(F)(F)F)c2)CC[C@@H](NC2CCOCC2O)C1` (some centres undefined) registered an IC50 in [1] of 51 nM.

In the case of `CCC1COCCC1N[C@@H]1CC[C@@](C(=O)NCc2cc(C(F)(F)F)cc(C(F)(F)F)c2)(C(C)C)C1` (stereo in doubt; 60), the IC50 in data set [1] turned out to be 141 nM. Still for that read-out and setting: in the case of `CC1CC(N[C@@H]2CC[C@@](C(=O)NCc3cc(C(F)(F)F)cc(C(F)(F)F)c3)(C(C)C)C2)CCO1` (some centres undefined) it was 28 nM.
